# According to ChEMBL document CHEMBL1799920, “Total synthesis and pharmacological characterization of solomonsterol A, a potent marine pregnane-X-receptor agonist endowed with anti-inflammatory activity” (J Med Chem, 2011):
# Activity calls are given as the source filed them. No cut-off for these calls is given here.
# Assays:
# Mus musculus [1] = assay: Antiinflammatory activity against trinitrobenzenesulfonic acid-induced colitis in human PXR expressing transgenic C57/BL6 mouse assessed as decrease in presence of indurations in colon at 10 mg/kg, ip administered on day 1 after TNBS challenge measured after 5 days; format: functional, organism-based; parameters: dose 10 mg/kg; settings: C57Bl/6
# Procedure, shortened: (§1)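 Therapeutic protocol in male hPXR mice. Colitis was induced with intrarectal TNBS 0.5 mg/mouse in 50% ethanol after a 16 h fast and light ketamine/xylazine anaesthesia. Drug at 10 mg/kg was given once daily from day 1 after TNBS. Mice were sacrificed 5 days after TNBS; n = 4–6 per group.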
# Mus musculus [2] = assay: (§2) Antiinflammatory activity against trinitrobenzenesulfonic acid-induced colitis in human PXR expressing transgenic C57/BL6 mouse assessed as decrease in appearance of submucosal edema in colon at 10 mg/kg, ip qd administered 3 days before TNBS challenge measured after 7 days by haematoxylin/eosin staining; format: functional, organism-based; parameters: dose 10 mg/kg; settings: C57Bl/6
# Procedure, shortened: (§3)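 Male hPXR mice (human PXR on mouse PXR-null background). Fasted 16 h and lightly anaesthetised with ketamine/xylazine, then given TNBS 0.5 mg/mouse in 50% ethanol intrarectally in 150 μL. Drug was dissolved in DMSO, diluted in 1% methylcellulose and given i.p. once daily for 3 days before TNBS. Vehicle controls received methylcellulose. Mice were sacrificed 4 days after TNBS; n = 6–7 per group.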
# Mus musculus [3] = assay: Antiinflammatory activity against trinitrobenzenesulfonic acid-induced colitis in human PXR expressing transgenic C57/BL6 mouse assessed as decrease in edema of colon at 10 mg/kg, ip qd administered 3 days before TNBS challenge measured after 7 days; format: functional, organism-based; parameters: dose 10 mg/kg; settings: C57Bl/6; procedure, shortened: as §3
# Mus musculus [4] = assay: Antiinflammatory activity against trinitrobenzenesulfonic acid-induced colitis in human PXR expressing transgenic C57/BL6 mouse assessed as decrease in weight loss at 10 mg/kg, ip qd administered 3 days before TNBS challenge measured after 7 days; format: functional, organism-based; parameters: dose 10 mg/kg; settings: C57Bl/6; procedure, shortened: as §3
# Mus musculus [5] = assay: Antiinflammatory activity against trinitrobenzenesulfonic acid-induced colitis in human PXR expressing transgenic C57/BL6 mouse assessed as decrease in goblet cells in colon at 10 mg/kg, ip administered on day 1 after TNBS challenge measured after 5 days by microscopically; format: functional, organism-based; parameters: dose 10 mg/kg; settings: C57Bl/6; procedure, shortened: as §1
# Mus musculus [6] = assay: Antiinflammatory activity against trinitrobenzenesulfonic acid-induced colitis in human PXR expressing transgenic C57/BL6 mouse assessed as decrease in vascular density in colon at 10 mg/kg, ip administered on day 1 after TNBS challenge measured after 5 days by microscopically; settings: C57Bl/6
# Mus musculus [7] = assay: as §2, with “epithelial erosions” for “submucosal edema”; format: functional, organism-based; parameters: dose 10 mg/kg; settings: C57Bl/6; procedure, shortened: as §3
# Mus musculus [8] = assay: Antiinflammatory activity against trinitrobenzenesulfonic acid-induced colitis in human PXR expressing transgenic C57/BL6 mouse assessed as increase in TGF-beta1 protein level in colon at 10 mg/kg, ip qd after 5 days; settings: C57Bl/6
# Mus musculus [9] = assay: Antiinflammatory activity against trinitrobenzenesulfonic acid-induced colitis in human PXR expressing transgenic C57/BL6 mouse assessed as decrease in evidence of mucosal hemorrhage in colon at 10 mg/kg, ip qd administered 3 days before TNBS challenge measured after 7 days; format: functional, organism-based; parameters: dose 10 mg/kg; settings: C57Bl/6; procedure, shortened: as §3
# Mus musculus [10] = assay: Antiinflammatory activity against trinitrobenzenesulfonic acid-induced colitis in human PXR expressing transgenic C57/BL6 mouse assessed as decrease in edema of colon at 10 mg/kg, ip administered on day 1 after TNBS challenge measured after 5 days; format: functional, organism-based; parameters: dose 10 mg/kg; settings: C57Bl/6; procedure, shortened: as §1
# Mus musculus [11] = assay: Antiinflammatory activity against trinitrobenzenesulfonic acid-induced colitis in human PXR expressing transgenic C57/BL6 mouse assessed as decrease in microscopic colon damage at 10 mg/kg, ip qd administered 3 days before TNBS challenge measured after 7 days; format: functional, organism-based; parameters: dose 10 mg/kg; settings: C57Bl/6; procedure, shortened: as §3
# Mus musculus [12] = assay: Antiinflammatory activity against trinitrobenzenesulfonic acid-induced colitis in human PXR expressing transgenic C57/BL6 mouse assessed as decrease in colonic myeloperoxidase level at 10 mg/kg, ip administered on day 1 after TNBS challenge measured after 5 days; format: functional, organism-based; parameters: dose 10 mg/kg; settings: C57Bl/6; procedure, shortened: as §1
# Mus musculus [13] = assay: Antiinflammatory activity against trinitrobenzenesulfonic acid-induced colitis in human PXR expressing transgenic C57/BL6 mouse assessed as decrease in presence of indurations in colon at 10 mg/kg, ip qd administered 3 days before TNBS challenge measured after 7 days; format: functional, organism-based; parameters: dose 10 mg/kg; settings: C57Bl/6; procedure, shortened: as §3
# Mus musculus [14] = assay: Antiinflammatory activity against trinitrobenzenesulfonic acid-induced colitis in human PXR expressing transgenic C57/BL6 mouse assessed as induction of CYP3A11 mRNA expression in colon at 10 mg/kg, ip qd after 5 days by quantitative RT-PCR; format: functional, organism-based; parameters: dose 10 mg/kg; settings: C57Bl/6; procedure, shortened: as §3
# Mus musculus [15] = assay: Antiinflammatory activity against trinitrobenzenesulfonic acid-induced colitis in human PXR expressing transgenic C57/BL6 mouse assessed as decrease in colonic myeloperoxidase activity at 10 mg/kg, ip qd after 5 days using trimethylbenzidine as substrate by spectrophotometry; format: functional, organism-based; parameters: dose 10 mg/kg; settings: C57Bl/6; procedure, shortened: as §3
# Mus musculus [16] = assay: Antiinflammatory activity against trinitrobenzenesulfonic acid-induced colitis in human PXR expressing transgenic C57/BL6 mouse assessed as decrease in cellular infiltrate in colon at 10 mg/kg, ip qd administered 3 days before TNBS challenge measured after 7 days; format: functional, organism-based; parameters: dose 10 mg/kg; settings: C57Bl/6; procedure, shortened: as §3
# Mus musculus [17] = assay: Antiinflammatory activity against trinitrobenzenesulfonic acid-induced colitis in human PXR expressing transgenic C57/BL6 mouse assessed as decrease in occurrence of diarrhea at 10 mg/kg, ip qd administered 3 days before TNBS challenge measured after 7 days; format: functional, organism-based; parameters: dose 10 mg/kg; settings: C57Bl/6; procedure, shortened: as §3
# Mus musculus [18] = assay: Antiinflammatory activity against trinitrobenzenesulfonic acid-induced colitis in human PXR expressing transgenic C57/BL6 mouse assessed as decrease in evidence of mucosal hemorrhage in colon at 10 mg/kg, ip administered on day 1 after TNBS challenge measured after 5 days; format: functional, organism-based; parameters: dose 10 mg/kg; settings: C57Bl/6; procedure, shortened: as §1
# Mus musculus [19] = assay: Antiinflammatory activity against trinitrobenzenesulfonic acid-induced colitis in human PXR expressing transgenic C57/BL6 mouse assessed as decrease in thickness of colon at 10 mg/kg, ip administered on day 1 after TNBS challenge measured after 5 days; format: functional, organism-based; parameters: dose 10 mg/kg; settings: C57Bl/6; procedure, shortened: as §1
# [20] = target: T1, Nuclear receptor subfamily 1 group I member 2 (Homo sapiens, UniProt O75469); assay: Transactivation of human PXR expressed in HepG2 cells after 18 hrs by luciferase reporter gene assay; format: cell-based
# T1 sequence (O75469 whole entry): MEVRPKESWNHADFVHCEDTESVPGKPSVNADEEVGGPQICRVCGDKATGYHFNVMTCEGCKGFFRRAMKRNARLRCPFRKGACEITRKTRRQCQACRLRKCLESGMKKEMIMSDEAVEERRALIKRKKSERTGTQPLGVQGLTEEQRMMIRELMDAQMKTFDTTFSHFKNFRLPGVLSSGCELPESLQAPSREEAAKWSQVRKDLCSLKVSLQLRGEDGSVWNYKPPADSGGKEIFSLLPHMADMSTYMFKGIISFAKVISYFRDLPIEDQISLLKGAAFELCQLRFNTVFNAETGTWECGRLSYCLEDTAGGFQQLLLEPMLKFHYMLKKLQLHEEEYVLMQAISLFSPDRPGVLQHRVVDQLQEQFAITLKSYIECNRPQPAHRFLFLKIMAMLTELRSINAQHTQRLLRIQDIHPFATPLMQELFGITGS
# Procedure, shortened: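 HepG2 cells were transiently transfected with pSG5-PXR, pSG5-RXR, pCMV-βgal and a CYP3A4-promoter luciferase reporter. 48 h after transfection, cells were stimulated for 18 h at 0.1, 1 and 10 μM. Luciferase was normalised to β-galactosidase; n = 4. Relative EC50 from n = 3.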
smiles,measurement,setting,value
C[C@H](CCCOS(=O)(=O)O)[C@H]1CC[C@H]2[C@@H]3CC[C@H]4C[C@H](OS(=O)(=O)O)[C@@H](OS(=O)(=O)O)C[C@]4(C)[C@H]3CC[C@]12C [SOLOMONSTEROL A],Activity,Mus musculus [1],Active
same,Activity,Mus musculus [2],Active
same,Activity,Mus musculus [3],Active
same,Activity,Mus musculus [4],Active
same,Activity,Mus musculus [5],Active
same,Activity,Mus musculus [6],Active
same,Activity,Mus musculus [7],Active
same,Activity,Mus musculus [8],Active
same,Activity,Mus musculus [9],Active
same,Activity,Mus musculus [10],Active
same,Activity,Mus musculus [11],Active
same,Activity,Mus musculus [12],Active
same,Activity,Mus musculus [13],Active
same,Activity,Mus musculus [14],Active
same,Activity,Mus musculus [15],Active
same,Activity,Mus musculus [16],Active
same,Activity,Mus musculus [17],Active
same,Activity,Mus musculus [18],Active
same,Activity,Mus musculus [19],Active
same,EC50,[20],5.2 µM
